Test results as given in ChEMBL document CHEMBL1146828, “Synthesis and biological characterisation of [3H]BBL454, a new CCK2 selective radiolabelled agonist displaying original pharmacological properties” (Bioorg Med Chem Lett, 2004).
Non-standard residues stand in square brackets, D forms with d. Residues, ends and D or L forms follow the SMILES beside them. *: point of attachment. NMeNle = CCCC[C@H](NC)C(=O)O; X1 = CCCCCNC(=O)CC(=O)*; Boc = CC(C)(C)OC(=O)*

Tests used:
[1] = molecular target: Cholecystokinin receptor type A (Cavia porcellus); assay: Ability to displace 1 nM [3H]pCCK-8 from Cholecystokinin type A receptor in guinea pig pancreatic membranes
[2] = molecular target: Gastrin/cholecystokinin type B receptor (Rattus norvegicus) (UniProt P30553); assay: Ability to displace 1 nM [3H]pCCK-8 from rat Cholecystokinin type B receptor stably expressing in CHO cells
[3] = test system: CHO; assay: Compound was evaluated for binding of [3H]BBL454 to two sites in CHO cells with low affinity; assay type: functional, Cricetulus griseus
[4] = test system: CHO; assay: Agonistic activity on inositol phosphate production by intact transfected CHO cells; assay type: functional, cell-based; conditions: Cricetulus griseus
How it was run: (§1)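 Functional agonism on intact CHO cells transfected with CCK2 receptors. Two read-outs were measured, inositol phosphate production and arachidonic acid liberation, each expressed as EC50.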

[5] = test system: CHO; assay: Compound was evaluated for binding of [3H]BBL454 to two sites in CHO cells with high affinity; assay type: functional, Cricetulus griseus
[6] = test system: CHO; assay: Agonistic activity on arachidonic acid liberation by intact transfected CHO cells; assay type: functional, cell-based; conditions: Cricetulus griseus
How it was run: as §1

[7] = test system: CHO; assay: Compound was evaluated for maximum binding of [3H]BBL454 to two sites in CHO cells with high affinity; assay type: functional, Cricetulus griseus

Sequence of Gastrin/cholecystokinin type B receptor (Rattus norvegicus) (P30553 whole entry, looked up): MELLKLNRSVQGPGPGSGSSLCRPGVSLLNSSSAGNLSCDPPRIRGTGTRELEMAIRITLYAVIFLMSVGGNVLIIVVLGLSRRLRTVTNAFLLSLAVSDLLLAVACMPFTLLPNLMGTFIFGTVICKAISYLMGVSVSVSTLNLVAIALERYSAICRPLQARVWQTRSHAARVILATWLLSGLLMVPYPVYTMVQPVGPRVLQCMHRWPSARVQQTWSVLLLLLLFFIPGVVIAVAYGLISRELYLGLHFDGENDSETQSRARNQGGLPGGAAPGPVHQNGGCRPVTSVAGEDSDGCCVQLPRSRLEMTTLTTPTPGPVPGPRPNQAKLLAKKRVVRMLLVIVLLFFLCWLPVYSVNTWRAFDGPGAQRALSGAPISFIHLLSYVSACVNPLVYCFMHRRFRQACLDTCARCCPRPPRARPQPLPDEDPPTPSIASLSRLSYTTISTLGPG

| SMILES | Ki [1] [nM] | Ki [2] [nM] | KD2 [3] [nM] | EC50 [4] [nM] | KD1 [5] [nM] | EC50 [6] [nM] | Bmax1 [7] [fmol/mg] |
| --- | --- | --- | --- | --- | --- | --- | --- |
| CCCC[C@@H](C(=O)N[C@@H](CC(=O)O)C(=O)N[C@@H](Cc1ccccc1)C(N)=O)N(C)C(=O)[C@H](Cc1c[nH]c2ccccc12)NC(=O)OC(C)(C)C (Boc-W[NMeNle]DF-NH2) | > 5000 | 2.6 | – | – | – | – | – |
| CCCCCNC(=O)CC(=O)N[C@@H](Cc1c[nH]c2ccccc12)C(=O)N(C)[C@@H](CCCC)C(=O)N[C@@H](CC(=O)O)C(=O)N[C@@H](Cc1ccccc1)C(N)=O (X1-W[NMeNle]DF-NH2) | 3640 | 2.66 | 194 | 2 | 0.71 | 6.9 | 120 |
